Series [1] is described as follows: Inhibition of VLA-4 (unknown origin) binding to VCAM-1 in human Jurkat TM cells after 30 mins by fibronectin mediated cell adhesion assay. It counts as cell-based. The method, boiled down: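 Calcein-labelled Jurkat TM cells (10^5/well) in Hepes 20 mM, NaCl 140 mM, CaCl2 1 mM, MgCl2 1 mM, 0.3% BSA with activating anti-α4 TS2/16. Cells were preincubated 30 min on wet ice with anti-α5 (5 µg/ml) and a compound dose–response, then bound 35 min at 37 °C, 5% CO2 to human plasma fibronectin-coated wells. Wells were washed 3× and read by fluorescence to give IC50.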

A short description of series [2]: AUC in iv dosed Sprague-Dawley rat. It counts as ADME, organism-based. The settings on record: plasma.
The nature of series [3]: AUC in po dosed Sprague-Dawley rat. Format: ADME, organism-based. The settings on record: plasma.
The nature of series [4]: Plasma concentration in po dosed Sprague-Dawley rat after 6 hrs. Format: ADME, organism-based.
Series [5] in a line: Oral bioavailability in Sprague-Dawley rat. It counts as ADME, organism-based. The settings on record: in vivo.
Series [6] is described as follows: Plasma concentration in po dosed Sprague-Dawley rat after 12 hrs. Format: ADME, organism-based.

SMILES strings stand for the structures.

In the case of `CCN(CC)c1ncc(N(C(C)C)S(=O)(=O)c2ccc(Cl)cc2)c(N[C@@H](Cc2ccc(OC(=O)N(C)C)cc2)C(=O)O)n1`, the IC50 – broadly, the concentration needed to halve the response being measured – in series [1] stood at 4 nM.
In the case of `CCN(CC)c1ncc(N(C)S(=O)(=O)c2ccc(C)cc2)c(N[C@@H](Cc2ccc(OC(=O)N(C)C)cc2)C(=O)O)n1`, the IC50 in series [1] was found to be 2 nM. For the same compound, the AUC – broadly, concentration integrated over time – in series [2] was determined as 41000 ng·h/mL; in series [3], 6000 ng·h/mL. The compound also showed a concentration at 6 h in series [4] of 100 ng/mL. In addition, in series [5], the bioavailability (in general, the share of a dose that reaches the circulation, judged against a reference dose that is usually intravenous) amounted to 15%.
In series [6], `CCN(CC)c1ncc(N(CC)S(=O)(=O)c2ccc(F)cc2)c(N[C@@H](Cc2ccc(OC(=O)N3CCCC3)cc2)C(=O)O)n1` displayed a concentration at 12 h of 180 ng/mL. Also, the IC50 in series [1] is 1 nM. Moreover, the exposure (AUC) in series [2] was 111000 ng·h/mL; in series [3], 51000 ng·h/mL. Further, the bioavailability in series [5] turned out to be 46%.
In the same order, the values of `CCN(CC)c1ncc(N(CC)S(=O)(=O)c2ccc(Cl)cc2)c(N[C@@H](Cc2ccc(OC(=O)N(C)C)cc2)C(=O)O)n1` are 12 ng/mL, 7 nM, 17000 ng·h/mL, 5100 ng·h/mL and 33%.
`Cc1ccc(S(=O)(=O)N(C)c2cncnc2N[C@@H](Cc2ccc(OC(=O)N(C)C)cc2)C(=O)O)cc1` came in with an IC50 in series [1] of 2 nM.
The compound `CCN(CC)c1ncc(N(C(C)C)S(=O)(=O)c2ccc(F)cc2)c(N[C@@H](Cc2ccc(OC(=O)N(C)C)cc2)C(=O)O)n1` gave an IC50 in series [1] of 5 nM.
Turning to `CCN(CC)c1ncc(N(CC)S(=O)(=O)c2ccc(F)cc2)c(N[C@@H](Cc2ccc(OC(=O)N3CCC3)cc2)C(=O)O)n1`, in series [6], the concentration at 12 h worked out at 10 ng/mL. This compound came in with an IC50 in series [1] of 2 nM. In addition, the AUC was 34000 ng·h/mL in series [2] and 6000 ng·h/mL in series [3]. For the same compound, the bioavailability in series [5] came out at 16%.
For `CCN(CC)c1ncc(N(CC)S(=O)(=O)c2ccc(Cl)cc2)c(N[C@@H](Cc2ccc(OC(=O)N3CCCC3)cc2)C(=O)O)n1` the same measures were 100 ng/mL, 17 nM, 110000 ng·h/mL, 34000 ng·h/mL and 31%.
For `CCN(CC)c1ncc(N(CC)S(=O)(=O)c2ccc(F)cc2)c(N[C@@H](Cc2ccc(OC(=O)N(C)C)cc2)C(=O)O)n1` the same measures were 60 ng/mL, 1 nM, 32000 ng·h/mL, 14000 ng·h/mL and 44%.
In the same order, the values of `CCN(CC)c1ncc(N(C)S(=O)(=O)c2ccc(Cl)cc2)c(N[C@@H](Cc2ccc(OC(=O)N3CCCC3)cc2)C(=O)O)n1` are 330 ng/mL, 19 nM, 153000 ng·h/mL, 51000 ng·h/mL and 33%.
In turn, `C#CCN(c1cnc(N(CC)CC)nc1N[C@@H](Cc1ccc(OC(=O)N2CCCC2)cc1)C(=O)O)S(=O)(=O)c1ccc(F)cc1F` returned a concentration at 12 h in series [6] of 120 ng/mL. Moreover, in series [1], the IC50 was determined as 13 nM. For the same compound, the results for the AUC in series [2] and in series [3] were 126000 ng·h/mL and 42000 ng·h/mL, respectively. The compound also returned a bioavailability in series [5] of 33%.
For `CCN(CC)c1ncc(N(C)S(=O)(=O)c2ccc(Cl)cc2)c(N[C@@H](Cc2ccc(OC(=O)N(C)C)cc2)C(=O)O)n1` the same measures were 130 ng/mL, 3 nM, 32000 ng·h/mL, 23000 ng·h/mL and 73%.
Consider `CCN(CC)c1ncc(N(CC)S(=O)(=O)c2ccc(F)cc2F)c(N[C@@H](Cc2ccc(OC(=O)N3CCCC3)cc2)C(=O)O)n1`, for which, in series [6], the concentration at 12 h was 50 ng/mL. In series [1], the IC50 was determined as 9 nM. Further, the AUC in series [2] was 83000 ng·h/mL; in series [3] it was 28000 ng·h/mL. In series [5], the bioavailability worked out at 34%.
With `CN(C)C(=O)Oc1ccc(C[C@H](NC(=O)[C@H]2N(S(=O)(=O)c3cnn(C)c3)CSC2(C)C)C(=O)O)cc1`, the IC50 in series [1] came to 2 nM.
Still for that read-out and setting: the figure for `CCN(CC)c1ncc(N(C(C)C)S(=O)(=O)c2ccc(F)c(F)c2)c(N[C@@H](Cc2ccc(OC(=O)N(C)C)cc2)C(=O)O)n1` is 7 nM.
On to `CCN(CC)c1ncc(N(C)S(=O)(=O)c2ccc(F)cc2F)c(N[C@@H](Cc2ccc(OC(=O)N3CCCC3)cc2)C(=O)O)n1`, for which, in series [6], the concentration at 12 h worked out at 100 ng/mL. Besides, the IC50 in series [1] is 8 nM. Also, the AUC in series [2] is 90000 ng·h/mL; in series [3], 16000 ng·h/mL. For the same compound, in series [5], the bioavailability came to 17%.
In the same order, the values of `CCN(CC)c1ncc(N(C)S(=O)(=O)c2ccc(C)cc2)c(N[C@@H](Cc2ccc(OC(=O)N3CCCC3)cc2)C(=O)O)n1` are 450 ng/mL, 6 nM, 173000 ng·h/mL, 74000 ng·h/mL and 43%.
For `CCN(CC)c1ncc(N(CC)S(=O)(=O)c2ccc(F)c(F)c2)c(N[C@@H](Cc2ccc(OC(=O)N(C)C)cc2)C(=O)O)n1` the same measures were 8 ng/mL, 4 nM, 17000 ng·h/mL, 4200 ng·h/mL and 24%.

Values taken from ChEMBL document CHEMBL2380222, “Arylsulfonamide pyrimidines as VLA-4 antagonists” (Bioorg Med Chem Lett, 2013).
